Values after ≈ are worked out from the molar mass of the structure shown. Active and inactive are the calls of the source. No cut-off for these calls is given here.
Legend:
Staphylococcus aureus [1] = experiment: Bactericidal activity against stationary-phase methicillin-sensitive Staphylococcus aureus ATCC 29213 grown on nutrient-depleted CAMHB medium at 4 ug/ml after 24 hrs by time kill analysis; assay type: functional, organism-based
How it was run: (§1)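 Overnight stationary-phase cultures inoculated at ~10^7 CFU/ml into strain-matched spent CAMHB (pH 7.0, filter-sterilized). Oritavancin was kept at 0.002% polysorbate 80; daptomycin wells had 50 μg/ml CaCl2. Incubation at 37°C, 225 rpm. Samples were charcoal-quenched (25 mg/ml) before plating; points are means of duplicates. Bactericidal means ≥3-log drop at 24 h versus inoculum. ≥3 repeats.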

Staphylococcus aureus [2] = experiment: Antimicrobial activity against exponential-phase methicillin-sensitive Staphylococcus aureus ATCC 29213 assessed as membrane depolarization at 4 ug/ml after 30 mins using DiSC3(5) dye based fluorescence spectrophotometry; assay type: functional, organism-based
How it was run: (§2)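 Cells loaded with 1.5 μM DiSC3(5) 30 min in the dark at ambient temperature, diluted to OD600 0.005. Drug added without polysorbate 80. Fluorescence (ex 612/em 665 nm) followed for 30 min. Three repeats.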

Staphylococcus aureus [3] = experiment: Antimicrobial activity against stationary-phase methicillin-sensitive Staphylococcus aureus ATCC 29213 assessed as membrane permeability at 4 ug/ml after 30 mins by propidium iodide staining-based fluorescence spectrophotometry; assay type: functional, organism-based
How it was run: (§3)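 Cells prepared as for depolarization, in HEPES-CaCl2 buffer with glucose (exponential) or without (stationary), OD600 0.005. Syto 9 at 5 μM and propidium iodide at 30 μM. Drug added without polysorbate 80. Loss of Syto 9 fluorescence (ex 485/em 535 nm) read for 30 min. Three repeats.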

Staphylococcus aureus [4] = experiment: Antimicrobial activity against stationary-phase methicillin-sensitive Staphylococcus aureus ATCC 29213 membrane depolarization at 4 ug/ml after 30 mins using DiSC3(5) dye based fluorescence spectrophotometry; assay type: functional, organism-based; how it was run: as §2
Staphylococcus aureus [5] = experiment: Bactericidal activity against stationary-phase vancomycin-resistant Staphylococcus aureus isolate VRS5 grown on nutrient-depleted CAMHB medium at 4 ug/ml after 24 hrs by time kill analysis; assay type: functional, organism-based; how it was run: as §1
Staphylococcus aureus [6] = experiment: Bactericidal activity against stationary-phase methicillin-sensitive Staphylococcus aureus ATCC 29213 grown on nutrient-depleted CAMHB medium at 16 ug/ml after 24 hrs by time kill analysis; assay type: functional, organism-based; how it was run: as §1
Staphylococcus aureus [7] = experiment: Bactericidal activity against exponential-phase methicillin-sensitive Staphylococcus aureus ATCC 29213 grown on nutrient-depleted CAMHB medium at 16 ug/ml after 24 hrs by time kill analysis; assay type: functional, organism-based
Staphylococcus aureus [8] = experiment: Bactericidal activity against stationary-phase methicillin-resistant Staphylococcus aureus ATCC 33591 grown on nutrient-depleted CAMHB medium at 2 ug/ml after 24 hrs by time kill analysis; assay type: functional, organism-based; how it was run: as §1
Staphylococcus aureus [9] = experiment: Bactericidal activity against stationary-phase methicillin-resistant Staphylococcus aureus ATCC 33591 grown on nutrient-depleted CAMHB medium at 4 ug/ml after 24 hrs by time kill analysis; assay type: functional, organism-based; how it was run: as §1
Staphylococcus aureus [10] = experiment: Antimicrobial activity against exponential-phase methicillin-sensitive Staphylococcus aureus ATCC 29213 assessed as membrane permeability at 4 ug/ml after 30 mins by propidium iodide staining-based fluorescence spectrophotometry; assay type: functional, organism-based; how it was run: as §3
Staphylococcus aureus [11] = experiment: Bactericidal activity against stationary-phase vancomycin-resistant Staphylococcus aureus isolate VRS5 grown on nutrient-depleted CAMHB medium at 2 ug/ml after 24 hrs by time kill analysis
Staphylococcus aureus [12] = experiment: Bactericidal activity against exponential-phase methicillin-sensitive Staphylococcus aureus ATCC 29213 grown on nutrient-depleted CAMHB medium at 0.5 ug/ml after 24 hrs by time kill analysis; assay type: functional, organism-based
Staphylococcus aureus [13] = experiment: Bactericidal activity against exponential-phase methicillin-sensitive Staphylococcus aureus ATCC 29213 assessed as log reduction in bacterial count at 4 ug/ml within 2 hrs by time kill analysis; assay type: functional
Staphylococcus aureus [14] = experiment: Bactericidal activity against exponential-phase methicillin-sensitive Staphylococcus aureus ATCC 29213 grown on nutrient-depleted CAMHB medium at 4 ug/ml after 24 hrs by time kill analysis; assay type: functional, organism-based
Staphylococcus aureus [15] = experiment: Bactericidal activity against stationary-phase methicillin-sensitive Staphylococcus aureus ATCC 29213 assessed as log reduction in bacterial count at 4 ug/ml within 2 hrs by time kill analysis; assay type: functional
Staphylococcus aureus [16] = experiment: Antimicrobial activity against methicillin-sensitive Staphylococcus aureus ATCC 29213 assessed as inhibition of biofilm formation after 24 hrs by serial dilution method in presence of 0.002% polysorbate 80; assay type: functional
Staphylococcus aureus [17] = experiment: Antimicrobial activity against 4.6 X 10^6 CFU/peg methicillin-susceptible Staphylococcus aureus ATCC 29213 planktonic cells by broth microdilution method
Staphylococcus aureus [18] = experiment: Bacteriostatic activity against stationary-phase vancomycin-resistant Staphylococcus aureus isolate VRS5 grown on nutrient-depleted CAMHB medium at 8 ug/ml after 24 hrs by time kill analysis; assay type: functional, organism-based; how it was run: as §1
Staphylococcus aureus [19] = experiment: Bacteriostatic activity against stationary-phase methicillin-resistant Staphylococcus aureus ATCC 33591 grown on nutrient-depleted CAMHB medium at 8 ug/ml after 24 hrs by time kill analysis; assay type: functional, organism-based; how it was run: as §1
Staphylococcus aureus [20] = experiment: Antimicrobial activity against methicillin-sensitive Staphylococcus aureus ATCC 29213 planktonic cells by broth microdilution method in presence of 0.002% polysorbate 80; assay type: functional
Staphylococcus aureus [21] = experiment: Antimicrobial activity against methicillin-resistant Staphylococcus aureus ATCC 33591 assessed as inhibition of biofilm formation after 24 hrs by serial dilution method in presence of 0.002% polysorbate 80; assay type: functional
Homo sapiens = experiment: fCmax in human at 450 […]; assay type: ADME, organism-based; settings: in vivo
Staphylococcus aureus [22] = experiment: Antimicrobial activity against vancomycin-resistant Staphylococcus aureus isolate VRS5 planktonic cells by broth microdilution method in presence of 0.002% polysorbate 80; assay type: functional
Staphylococcus aureus [23] = experiment: Antimicrobial activity against methicillin-resistant Staphylococcus aureus ATCC 33591 planktonic cells by broth microdilution method in presence of 0.002% polysorbate 80; assay type: functional
Staphylococcus aureus [24] = experiment: Inhibition of cell division in stationary-phase methicillin-resistant Staphylococcus aureus ATCC 43300 assessed as absence of appearance of septal midline at 16 ug/ml by transmission electron microscopy; assay type: functional, organism-based
How it was run: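 Stationary-phase MRSA ATCC 43300 (5 × 10^7 CFU/ml) exposed for 3 h in nutrient-depleted CAMHB. Cells were fixed in 2.5% glutaraldehyde, post-fixed in 2% osmium tetroxide and en bloc stained with uranyl acetate. Samples were ethanol-dehydrated, embedded in LR White, thin-sectioned, and stained with uranyl acetate/lead citrate. Septa were viewed by TEM at 100 kV.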

Staphylococcus aureus [25] = experiment: Bactericidal activity against stationary-phase methicillin-sensitive Staphylococcus aureus ATCC 29213 assessed as log reduction in bacterial count at 16 ug/ml within 2 hrs by time kill analysis; assay type: functional
How it was run: (§4)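 Short (2-h) time-kill of ATCC 29213 at OD600 0.005 (~10^6 CFU/ml) in 10 mM HEPES-Cl pH 7.5 with 50 μg/ml CaCl2. Exponential cells had 5 mM glucose and stationary cells none. Oritavancin was tested without polysorbate 80; viable counts were taken by serial dilution plating. Three repeats; one shown.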

Staphylococcus aureus [26] = experiment: Antimicrobial activity against exponential-phase methicillin-sensitive Staphylococcus aureus ATCC 29213 grown on nutrient-depleted CAMHB medium assessed as membrane permeability at 16 ug/ml after 30 mins by propidium iodide staining-based fluorescence spectrophotometry; assay type: functional, organism-based
How it was run: (§5)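 Cells prepared as for depolarization: exponential-phase ATCC 29213 in HEPES-CaCl2 buffer with 5 mM glucose, stationary-phase without glucose, final OD600 0.005. Stained with 5 μM Syto 9 plus 30 μM propidium iodide. Fluorescence (ex 485/em 535 nm) monitored for 30 min after drug addition, without polysorbate 80. Three repeats; one shown.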

Staphylococcus aureus [27] = experiment: Antimicrobial activity against 4.6 X 10^6 CFU/peg methicillin-susceptible Staphylococcus aureus ATCC 29213 assessed as inhibition of biofilm formation after 24 hrs by serial dilution method
Staphylococcus aureus [28] = experiment: Antimicrobial activity against vancomycin-resistant Staphylococcus aureus isolate VRS5 assessed as inhibition of biofilm formation after 24 hrs by serial dilution method in presence of 0.002% polysorbate 80; assay type: functional
Staphylococcus aureus [29] = experiment: Antimicrobial activity against exponential-phase methicillin-sensitive Staphylococcus aureus ATCC 29213 grown on nutrient-depleted CAMHB medium assessed as membrane depolarization at 16 ug/ml after 30 mins using DiSC3(5) dye based fluorescence spectrophotometry; assay type: functional, organism-based
How it was run: (§6)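 MSSA ATCC 29213 exponential-phase cells (OD600 ≈0.25 subculture in CAMHB) or stationary-phase cells were washed in 10 mM HEPES-Cl pH 7.5 with 50 μg/ml CaCl2; buffer had 5 mM glucose for exponential cells and none for stationary cells. Cells were loaded with 1.5 μM DiSC3(5) for 30 min in the dark, then diluted to OD600 0.005. Drug was added without polysorbate 80 and fluorescence (ex 612/em 665 nm) followed in real time for 30 min. Three repeats; one shown.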

Staphylococcus aureus [30] = experiment: Bactericidal activity against stationary-phase vancomycin-resistant Staphylococcus aureus isolate VRS5 grown on nutrient-depleted CAMHB medium 16 ug/ml after 24 hrs by time kill analysis; assay type: functional, organism-based; how it was run: as §1
Staphylococcus aureus [31] = experiment: Antimicrobial activity against stationary-phase methicillin-sensitive Staphylococcus aureus ATCC 29213 grown on nutrient-depleted CAMHB medium assessed as membrane permeability at 16 ug/ml after 30 mins by propidium iodide staining-based fluorescence spectrophotometry; assay type: functional, organism-based; how it was run: as §5
Staphylococcus aureus [32] = experiment: Bactericidal activity against exponential-phase methicillin-sensitive Staphylococcus aureus ATCC 29213 assessed as log reduction in bacterial count at 16 ug/ml within 15 mins by time kill analysis; assay type: functional; how it was run: as §4
Staphylococcus aureus [33] = experiment: Antimicrobial activity against stationary-phase methicillin-sensitive Staphylococcus aureus ATCC 29213 grown on nutrient-depleted CAMHB medium assessed as membrane depolarization at 16 ug/ml after 30 mins using DiSC3(5) dye based fluorescence spectrophotometry; assay type: functional, organism-based; how it was run: as §6

SMILES	Activity (Staphylococcus aureus [1])	Activity (Staphylococcus aureus [5])	Activity (Staphylococcus aureus [6])	Activity (Staphylococcus aureus [7])	Activity (Staphylococcus aureus [8])	Activity (Staphylococcus aureus [9])	Activity (Staphylococcus aureus [11])	Activity (Staphylococcus aureus [12])	Activity (Staphylococcus aureus [14])	MBEC (Staphylococcus aureus [16]) [µg/mL]	MIC (Staphylococcus aureus [20]) [µg/mL]	MBEC (Staphylococcus aureus [21])	MIC (Staphylococcus aureus [22]) [µg/mL]	other results
CCCCCCCCCC(=O)N[C@@H](Cc1c[nH]c2ccccc12)C(=O)N[C@H](CC(N)=O)C(=O)N[C@@H](CC(=O)O)C(=O)N[C@@H]1C(=O)NCC(=O)N[C@@H](CCCN)C(=O)N[C@@H](CC(=O)O)C(=O)N[C@H](C)C(=O)N[C@@H](CC(=O)O)C(=O)NCC(=O)N[C@H](CO)C(=O)N[C@@H]([C@H](C)CC(=O)O)C(=O)N[C@@H](CC(=O)c2ccccc2N)C(=O)O[C@@H]1C	inactive	inactive	inactive	Active	Active	Active	inactive	Active	Active					Activity (Staphylococcus aureus [2]): Active; Activity (Staphylococcus aureus [3]): inactive; Activity (Staphylococcus aureus [4]): inactive; Activity (Staphylococcus aureus [10]): Active; FC (Staphylococcus aureus [13]): 3.4; FC (Staphylococcus aureus [15]): 0.7
CC(=O)NC[C@H]1CN(c2ccc(N3CCOCC3)c(F)c2)C(=O)O1 [LINEZOLID]										>128	8			MIC (Staphylococcus aureus [17]): 8 µg/mL (≈ 23.7 µM); Activity (Staphylococcus aureus [18]): inactive; Activity (Staphylococcus aureus [19]): inactive
CO[C@H]1/C=C/O[C@@]2(C)Oc3c(C)c(O)c4c(O)c(c(/C=N/N5CCN(C)CC5)c(O)c4c3C2=O)NC(=O)/C(C)=C\C=C\[C@H](C)[C@H](O)[C@@H](C)[C@@H](O)[C@@H](C)[C@H](OC(C)=O)[C@@H]1C [RIFAMPIN]		inactive			Active	Active	inactive			4	< 0.02	0.25 µg/mL	< 0.03	fCmax (Homo sapiens): 2 µg/mL; MIC (Staphylococcus aureus [23]): < 0.03 µg/mL
CN[C@H](CC(C)C)C(=O)N[C@H]1C(=O)N[C@@H](CC(N)=O)C(=O)N[C@H]2C(=O)N[C@H]3C(=O)N[C@H](C(=O)N[C@H](C(=O)O)c4cc(O)cc(O)c4-c4cc3ccc4O)[C@H](O)c3ccc(c(Cl)c3)Oc3cc2cc(c3O[C@@H]2O[C@H](CO)[C@@H](O)[C@H](O)[C@H]2O[C@H]2C[C@](C)(N)[C@H](O)[C@H](C)O2)Oc2ccc(cc2Cl)[C@H]1O [VANCOMYCIN]	inactive		inactive	Active				Active	Active	>128		>=128 ug ml-1	> 128	inhibition (Staphylococcus aureus [24]): inactive; Activity (Staphylococcus aureus [25]): inactive; Activity (Staphylococcus aureus [26]): inactive; MBEC (Staphylococcus aureus [27]): >128 µg/mL; MBEC (Staphylococcus aureus [28]): >128 µg/mL; Activity (Staphylococcus aureus [29]): inactive; Activity (Staphylococcus aureus [30]): inactive; Activity (Staphylococcus aureus [31]): inactive; Activity (Staphylococcus aureus [32]): inactive; Activity (Staphylococcus aureus [33]): inactive
